ChEMBL document CHEMBL4382248, “Optimization of a 1,3,4-oxadiazole series for inhibition of Ca2+/calmodulin-stimulated activity of adenylyl cyclases 1 and 8 for the treatment of chronic pain” (Eur J Med Chem, 2019)
Active and inactive are the calls of the source. No cut-off for these calls is given here.

Columns and labels:
Homo sapiens = species: Homo sapiens; assay: Selectivity ratio of IC50 for human AC8 expressed in HEK293 cells to IC50 for human AC1 expressed in HEK293 cells; type: cell-based
HEK293 = assay: (§1) Cytotoxicity against HEK293 cells expressing human AC1 at 30 uM preincubated for 30 mins followed by A23187 stimulation and measured after 1 hr by CellTiter-Glo luminescent cell viability assay relative to control; type: cell-based; settings: hek293, 1 h, 30 µM
Outline: (§2)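 Cytotoxicity in HEK lines stably expressing AC1 or AC8: single 30 µM dose, 90 min incubation. Viability was read by luminescent ATP reporter as % of DMSO-treated (100%) and Triton-X-treated (0%) controls.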

[1] = as §1; type: cell-based; settings: HEK293 cells expressing human AC1, read-out: Activity; outline: as §2
Mus musculus [2] = assay: Analgesic activity in C57BL/6 mouse model of CFA-induced inflammatory pain model assessed as reduction in mechanical sensitivity in ipsilateral paw at 5 mg/kg, ip measured after 30 mins post dose by von Frey filament test based modified up-and-down technique; type: functional, organism-based
Outline: (§3)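 Male C57BL/6 mice (n=7) received CFA in the ipsilateral hind paw. On day 2, after baseline hypersensitivity was measured, they were given vehicle or 5 mg/kg i.p. Mechanical sensitivity of ipsilateral and contralateral paws was recorded 30 min after injection. Analysis used two-way repeated-measures ANOVA with Bonferroni test.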

Mus musculus [3] = assay: Effect on mechanical sensitivity in contralateral pa in C57BL/6 mouse model of CFA-induced inflammatory pain model at 5 mg/kg, ip measured after 30 mins post dose by von Frey filament test based modified up-and-down technique; type: ADME, organism-based; settings: in vivo, 0.5 h; outline: as §3
Mus musculus [4] = assay: Analgesic activity in C57BL/6 mouse model of CFA-induced inflammatory pain model assessed as reduction in mechanical sensitivity in ipsilateral paw at 5 mg/kg, ip measured after 1 day post dose by von Frey filament test based modified up-and-down technique; type: functional, organism-based
Adenylate cyclase type 1 [5] = target: T1, Adenylate cyclase type 1 (Homo sapiens, UniProt Q08828); assay: Inhibition of human AC1 expressed in HEK293 cells assessed as decrease in A23187-stimulated cAMP accumulation preincubated for 30 mins followed by A23187 stimulation and measured after 1 hr by fluorescence assay; type: cell-based
Outline: (§4)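 HEK cells stably expressing AC1 or AC8; Ca2+/calmodulin-stimulated cAMP accumulation measured. Dose-response curves began at 30 µM. […] Values are the mean and SEM of three independent experiments.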
Target sequence in this assay (Q08828 whole entry): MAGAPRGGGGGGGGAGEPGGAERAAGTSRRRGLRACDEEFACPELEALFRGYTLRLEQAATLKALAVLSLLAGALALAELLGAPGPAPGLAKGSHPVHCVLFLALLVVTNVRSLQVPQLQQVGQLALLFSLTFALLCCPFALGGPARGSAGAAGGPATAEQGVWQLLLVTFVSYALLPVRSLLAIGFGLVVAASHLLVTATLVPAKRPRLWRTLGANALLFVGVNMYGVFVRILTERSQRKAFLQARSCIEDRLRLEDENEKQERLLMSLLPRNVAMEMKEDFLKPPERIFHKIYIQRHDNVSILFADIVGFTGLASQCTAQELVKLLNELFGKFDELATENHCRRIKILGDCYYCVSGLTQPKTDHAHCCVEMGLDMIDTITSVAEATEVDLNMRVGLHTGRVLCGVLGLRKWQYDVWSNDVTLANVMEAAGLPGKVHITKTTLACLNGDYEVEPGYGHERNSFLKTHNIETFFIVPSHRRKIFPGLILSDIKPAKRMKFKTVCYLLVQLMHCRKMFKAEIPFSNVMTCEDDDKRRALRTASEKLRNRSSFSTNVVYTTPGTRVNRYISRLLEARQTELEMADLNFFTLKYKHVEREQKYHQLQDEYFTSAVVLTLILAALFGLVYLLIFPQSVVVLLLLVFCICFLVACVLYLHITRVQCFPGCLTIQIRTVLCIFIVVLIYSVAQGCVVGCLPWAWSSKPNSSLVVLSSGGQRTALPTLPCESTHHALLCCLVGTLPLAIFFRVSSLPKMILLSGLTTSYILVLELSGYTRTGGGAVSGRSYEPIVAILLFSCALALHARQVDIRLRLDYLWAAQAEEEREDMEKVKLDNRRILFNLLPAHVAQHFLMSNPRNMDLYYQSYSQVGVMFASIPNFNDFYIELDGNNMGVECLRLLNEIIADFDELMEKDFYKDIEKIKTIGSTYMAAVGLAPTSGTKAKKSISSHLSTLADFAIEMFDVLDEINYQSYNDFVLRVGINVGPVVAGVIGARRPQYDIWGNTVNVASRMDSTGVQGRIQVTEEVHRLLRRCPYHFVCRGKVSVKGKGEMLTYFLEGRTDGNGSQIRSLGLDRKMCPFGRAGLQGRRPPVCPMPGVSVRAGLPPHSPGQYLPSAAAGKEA

Adenylate cyclase type 8 = Adenylate cyclase type 8 (Homo sapiens, UniProt P40145); assay: Inhibition of human AC8 expressed in HEK293 cells assessed as decrease in A23187-stimulated cAMP accumulation at 30 uM preincubated for 30 mins followed by A23187 stimulation and measured after 1 hr by fluorescence assay relative to control; type: cell-based; outline: as §4
Adenylate cyclase type 8, sequence (P40145 whole entry): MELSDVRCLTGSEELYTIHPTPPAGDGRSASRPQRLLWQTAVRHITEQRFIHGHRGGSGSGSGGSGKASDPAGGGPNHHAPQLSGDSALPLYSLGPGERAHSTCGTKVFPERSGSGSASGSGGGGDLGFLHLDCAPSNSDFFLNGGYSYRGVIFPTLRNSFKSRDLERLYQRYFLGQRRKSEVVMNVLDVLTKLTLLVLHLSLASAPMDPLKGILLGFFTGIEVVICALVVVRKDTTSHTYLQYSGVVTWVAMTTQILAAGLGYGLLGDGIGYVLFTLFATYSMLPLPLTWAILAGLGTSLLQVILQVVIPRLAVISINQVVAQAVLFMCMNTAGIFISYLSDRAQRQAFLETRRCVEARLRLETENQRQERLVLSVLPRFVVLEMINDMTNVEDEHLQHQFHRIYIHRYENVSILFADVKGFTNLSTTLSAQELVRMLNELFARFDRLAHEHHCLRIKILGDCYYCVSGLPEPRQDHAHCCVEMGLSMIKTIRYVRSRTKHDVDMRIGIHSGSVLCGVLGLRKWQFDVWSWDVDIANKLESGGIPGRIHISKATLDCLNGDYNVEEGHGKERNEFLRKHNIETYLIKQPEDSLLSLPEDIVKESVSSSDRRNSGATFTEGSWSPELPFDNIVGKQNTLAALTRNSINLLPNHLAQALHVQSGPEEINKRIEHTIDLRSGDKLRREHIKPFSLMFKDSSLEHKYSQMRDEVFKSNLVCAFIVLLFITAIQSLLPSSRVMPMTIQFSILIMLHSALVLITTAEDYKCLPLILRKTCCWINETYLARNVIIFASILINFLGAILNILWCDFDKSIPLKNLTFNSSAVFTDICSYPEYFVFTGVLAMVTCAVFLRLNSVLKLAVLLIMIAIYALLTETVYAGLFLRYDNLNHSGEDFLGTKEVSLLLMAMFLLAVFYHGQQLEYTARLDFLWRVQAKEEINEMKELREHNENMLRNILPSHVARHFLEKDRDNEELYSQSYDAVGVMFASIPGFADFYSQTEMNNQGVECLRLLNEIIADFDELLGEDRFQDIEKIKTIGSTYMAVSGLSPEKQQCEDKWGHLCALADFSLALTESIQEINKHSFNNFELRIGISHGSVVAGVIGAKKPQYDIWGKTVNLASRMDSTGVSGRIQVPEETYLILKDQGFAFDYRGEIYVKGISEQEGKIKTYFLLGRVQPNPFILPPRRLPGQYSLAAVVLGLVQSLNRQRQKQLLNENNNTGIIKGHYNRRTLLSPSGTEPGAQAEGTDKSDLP

Adenylate cyclase type 1 [6] = target: T1, Adenylate cyclase type 1; assay: Inhibition of human AC1 expressed in HEK293 AC3/AC6 deficit cells assessed as decrease in forskolin-stimulated cAMP accumulation preincubated for 30 mins followed by forskolin stimulation and measured after 1 hr by fluorescence assay; type: cell-based
Outline: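 HEK cells lacking AC3/AC6 were transiently transfected with AC1. Cells were incubated with test compounds in the presence of forskolin at 3, 10 or 30 µM, and cAMP accumulation was measured.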
Target sequence in this assay (Q08828 whole entry, looked up): as the sequence (Q08828 whole entry) above

Adenylate cyclase type 1 [7] = target: T1, Adenylate cyclase type 1; assay: Inhibition of AC1 (unknown origin) expressed in HEK cells assessed as decrease in A23187-stimulated cAMP accumulation preincubated for 30 mins followed by A23187 stimulation and measured after 1 hr; type: cell-based; outline: as §4
Target sequence in this assay (Q08828 whole entry): as above

Adenylate cyclase type 1 [8] = target: T1, Adenylate cyclase type 1; assay: Inhibition of human AC1 expressed in HEK293 cells assessed as decrease in A23187-stimulated cAMP accumulation at 30 uM preincubated for 30 mins followed by A23187 stimulation and measured after 1 hr by fluorescence assay relative to control; type: cell-based; outline: as §4
Target sequence in this assay (Q08828 whole entry, looked up): as the sequence (Q08828 whole entry) above

[9] = target: Adenylate cyclase type 2 (Homo sapiens) (UniProt Q08462); assay: Inhibition of human AC2 expressed in HEK293 cells assessed as PMA-stimulated cAMP accumulation at 30 uM preincubated for 30 mins followed by PMA stimulation and measured after 1 hr by fluorescence assay relative to control; type: cell-based; set-up: scale not given: the % may be the effect or the level left
Adenylate cyclase type 2 (Homo sapiens), sequence (Q08462 whole entry): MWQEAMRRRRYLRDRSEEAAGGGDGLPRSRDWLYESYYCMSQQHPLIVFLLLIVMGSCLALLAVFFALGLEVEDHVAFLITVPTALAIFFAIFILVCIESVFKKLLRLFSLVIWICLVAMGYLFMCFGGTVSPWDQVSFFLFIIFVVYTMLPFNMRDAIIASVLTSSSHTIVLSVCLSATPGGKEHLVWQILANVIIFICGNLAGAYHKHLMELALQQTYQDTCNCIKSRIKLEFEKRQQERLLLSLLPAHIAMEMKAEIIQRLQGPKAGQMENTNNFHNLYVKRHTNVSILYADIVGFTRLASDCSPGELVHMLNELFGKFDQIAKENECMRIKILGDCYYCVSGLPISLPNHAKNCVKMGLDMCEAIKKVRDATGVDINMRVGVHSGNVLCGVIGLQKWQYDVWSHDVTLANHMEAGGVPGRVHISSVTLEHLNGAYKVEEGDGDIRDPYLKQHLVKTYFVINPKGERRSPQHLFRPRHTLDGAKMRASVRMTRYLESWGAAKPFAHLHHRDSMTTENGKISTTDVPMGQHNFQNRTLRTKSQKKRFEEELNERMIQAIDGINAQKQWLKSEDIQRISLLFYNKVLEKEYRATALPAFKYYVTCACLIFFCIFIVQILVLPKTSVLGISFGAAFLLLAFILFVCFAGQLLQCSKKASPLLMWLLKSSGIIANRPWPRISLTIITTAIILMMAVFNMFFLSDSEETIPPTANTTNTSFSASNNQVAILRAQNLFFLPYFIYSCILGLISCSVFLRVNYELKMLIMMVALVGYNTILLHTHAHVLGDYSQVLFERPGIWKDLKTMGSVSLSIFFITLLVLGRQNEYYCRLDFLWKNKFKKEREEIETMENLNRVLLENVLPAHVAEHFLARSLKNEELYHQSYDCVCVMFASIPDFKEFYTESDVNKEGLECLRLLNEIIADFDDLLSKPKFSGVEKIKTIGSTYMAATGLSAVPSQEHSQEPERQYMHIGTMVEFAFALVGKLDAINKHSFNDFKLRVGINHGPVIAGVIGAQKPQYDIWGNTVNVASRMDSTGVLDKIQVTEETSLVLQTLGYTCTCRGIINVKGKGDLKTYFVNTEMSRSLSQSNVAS
Outline: (§5)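 Group 2 AC2 (PKC-stimulated) or group 3 AC (forskolin-stimulated) cells were exposed to a single 30 µM dose (n = 3). cAMP activity was normalized to DMSO controls set as 100%.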

[10] = target: Adenylate cyclase type 5 (Homo sapiens) (UniProt O95622); assay: Inhibition of human AC5 expressed in HEK293 cells assessed as forskolin-stimulated cAMP accumulation at 30 uM preincubated for 30 mins followed by forskolin stimulation and measured after 1 hr by fluorescence assay relative to control; type: cell-based; set-up: scale not given: the % may be the effect or the level left; outline: as §5
Adenylate cyclase type 5 (Homo sapiens), sequence (O95622 whole entry, looked up): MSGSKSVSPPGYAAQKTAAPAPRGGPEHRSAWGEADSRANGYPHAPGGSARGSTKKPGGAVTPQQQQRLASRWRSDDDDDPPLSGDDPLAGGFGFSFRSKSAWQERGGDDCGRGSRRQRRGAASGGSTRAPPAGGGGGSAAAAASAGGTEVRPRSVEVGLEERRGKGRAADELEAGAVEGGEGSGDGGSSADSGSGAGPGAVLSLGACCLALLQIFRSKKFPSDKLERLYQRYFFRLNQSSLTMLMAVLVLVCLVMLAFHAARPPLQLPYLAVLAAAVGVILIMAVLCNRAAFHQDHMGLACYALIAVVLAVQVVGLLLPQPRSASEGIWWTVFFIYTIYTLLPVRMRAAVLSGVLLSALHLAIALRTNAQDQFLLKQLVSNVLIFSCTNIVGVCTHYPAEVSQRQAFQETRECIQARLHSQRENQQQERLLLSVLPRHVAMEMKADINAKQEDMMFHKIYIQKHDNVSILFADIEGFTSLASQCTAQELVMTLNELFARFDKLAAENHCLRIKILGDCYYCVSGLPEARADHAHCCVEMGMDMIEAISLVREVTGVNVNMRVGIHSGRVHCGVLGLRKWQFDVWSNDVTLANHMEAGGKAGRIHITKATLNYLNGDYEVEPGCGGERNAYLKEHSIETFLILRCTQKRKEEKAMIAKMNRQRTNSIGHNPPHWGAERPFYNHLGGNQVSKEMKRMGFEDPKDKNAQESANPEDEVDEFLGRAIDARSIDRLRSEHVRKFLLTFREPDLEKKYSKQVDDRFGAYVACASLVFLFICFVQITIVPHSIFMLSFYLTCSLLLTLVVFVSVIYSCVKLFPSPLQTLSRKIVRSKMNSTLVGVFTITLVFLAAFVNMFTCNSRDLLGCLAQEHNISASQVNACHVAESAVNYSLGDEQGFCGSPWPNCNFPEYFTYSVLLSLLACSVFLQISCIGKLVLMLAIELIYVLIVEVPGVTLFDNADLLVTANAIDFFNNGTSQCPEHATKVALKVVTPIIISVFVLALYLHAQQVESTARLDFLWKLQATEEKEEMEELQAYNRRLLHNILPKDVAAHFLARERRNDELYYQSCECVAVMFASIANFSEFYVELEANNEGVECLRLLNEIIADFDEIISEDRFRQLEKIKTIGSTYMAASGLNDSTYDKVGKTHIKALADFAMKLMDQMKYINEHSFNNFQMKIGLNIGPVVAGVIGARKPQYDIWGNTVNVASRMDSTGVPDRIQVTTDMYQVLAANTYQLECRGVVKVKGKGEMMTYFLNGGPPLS

**Q.** What does the source list for `O=C(Nc1nnc(-c2ccc(F)cc2)o1)c1cccc(-c2ccccc2)c1`?
**A.** Ratio IC50 (Homo sapiens): 3; Activity (HEK293): 71%

**Q.** Which Ratio IC50 (Homo sapiens) does the source give for `Cc1cc(C(=O)Nc2nnc(-c3ccc(F)cc3)o2)cc(C(F)(F)F)c1` here?
**A.** The Ratio IC50 was 2.9.

**Q.** And the viability at 1 h, 30 µM [1]?
**A.** The viability at 1 h, 30 µM was 102%.

**Q.** And the Activity (Mus musculus [2])?
**A.** The Activity was “Active”.

**Q.** And the Activity (Mus musculus [3])?
**A.** Its Activity is “Non-Toxic”.

**Q.** And the Activity (Mus musculus [4])?
**A.** Its Activity is “inactive”.

**Q.** For `O=C(Nc1nnc(-c2ccccc2)o1)c1cccc(C(F)(F)F)c1`, which IC50 (Adenylate cyclase type 1 [5]) is on record?
**A.** Its IC50 is 13 µM.

**Q.** And the inhibition (Adenylate cyclase type 8)?
**A.** Its inhibition is 23%.

**Q.** And the Ratio IC50 (Homo sapiens)?
**A.** The Ratio IC50 was over 2.3.

**Q.** And the Activity (HEK293)?
**A.** The Activity was 78%.

**Q.** Which inhibition (Adenylate cyclase type 1 [6]) does the source give for `Nc1ncnc2c1NCN2C1CCCO1` (stereo unspecified) here?
**A.** Its inhibition is “Dose-dependent effect”.

**Q.** With `O=c1cc(C(Cl)(Cl)Cl)oc2ccc(Cl)cc12` as the compound, how does the IC50 (Adenylate cyclase type 1 [7]) read?
**A.** Its IC50 is 2.3 µM.

**Q.** What does the source list for `O=C(Nc1nnc(-c2ccco2)o1)c1ccccc1`?
**A.** inhibition (Adenylate cyclase type 8): 28%; inhibition (Adenylate cyclase type 1 [8]): 20%; Activity (HEK293): 73%

**Q.** With `O=C(Nc1nnc(-c2ccc3c(c2)CCCC3)o1)c1cccc(C(F)(F)F)c1` as the compound, how does the Ratio IC50 (Homo sapiens) read?
**A.** Its Ratio IC50 is 4.9 to 9.

**Q.** What about the inhibition (Adenylate cyclase type 1 [6]) of the same compound?
**A.** Its inhibition is “Dose-dependent effect”.

**Q.** And the viability at 1 h, 30 µM [1]?
**A.** The viability at 1 h, 30 µM was 107 to 125%.

**Q.** And the Activity [9]?
**A.** The Activity was 449%.

**Q.** What about the Activity [10] of the same compound?
**A.** Its Activity is 189%.
